Data published in ChEMBL document CHEMBL1156973, “(-)-Carbodine: enantiomeric synthesis and in vitro antiviral activity against various strains of influenza virus including H5N1 (avian influenza) and novel 2009 H1N1 (swine flu)” (Bioorg Med Chem Lett, 2010).

Assays:
[1] = Selectivity ratio of IC50 for MDCK cells to EC90 for Influenza A virus California/07/2009 /H1N1 by virus yield reduction assay; assay type: ADME, cell-based; details: dog, mdck
Method in brief: (§1)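 IC50 (50% inhibition of uninfected MDCK cells) divided by EC90 (concentration reducing the infectious virus titer by 90% in the yield reduction assay).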

[2] = Selectivity ratio of IC50 for MDCK cells to EC50 for Influenza A virus Duck/MN/1525/81/H5N1 by neutral red dye uptake assay; assay type: ADME, cell-based; details: dog, mdck
Method in brief: (§2)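 Neutral red uptake in MDCK cells: IC50 (50% inhibition of uninfected cells) divided by EC50 (50% inhibition of virus effect), both from replicate serial-dilution assays.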

[3] = Selectivity ratio of IC50 for MDCK cells to EC50 for inhibition of virus-induced cytopathic effect of Influenza A virus Solomon Islands/03/2006/H1N1; assay type: cell-based; details: dog, mdck
Method in brief: (§3)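 IC50 (50% inhibition of uninfected MDCK cells) divided by EC50 (concentration reducing virus-induced CPE by 50%, scored visually), both from replicate serial-dilution assays.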

[4] = test system: Influenza A virus (A/Puerto Rico/8/1934(H1N1)); assay: Antiviral activity against Influenza A virus Solomon Islands/03/2006/H1N1 infected MDCK cells after 3 days by virus yield reduction assay; assay type: functional, Influenza A virus (A/Solomon Islands/3/2006(H1N1))
Method in brief: (§4)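 Yield reduction assay: MDCK cells got serial compound dilutions and ≤300 CCID50 virus, in triplicate. Progeny virus was titrated. EC90 is the concentration reducing the infectious titer by 90%, as the mean of triplicates.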

Influenza A virus [5] = assay: Antiviral activity against Influenza A virus Wisconsin/67/2005/H3N2 infected MDCK cells after 3 days by virus yield reduction assay; assay type: functional, Influenza A virus (A/Wisconsin/67/2005(H3N2)); method in brief: as §4
Influenza A virus [6] = assay: Antiviral activity against Influenza A virus Vietnam/1203/ 2004H/H5N1 infected MDCK cells assessed as inhibition of virus-induced cytopathic effect after 3 days; assay type: functional, organism-based, A/Viet Nam/1203/2004(H5N1); details: mdck
[7] = test system: Influenza A virus (A/Puerto Rico/8/1934(H1N1)); assay: Antiviral activity against Influenza A virus Solomon Islands/03/2006/H1N1 infected MDCK cells after 42 to 46 hrs by neutral red dye uptake assay; assay type: functional, organism-based, Influenza A virus (A/Solomon Islands/3/2006(H1N1)); details: mdck
Method in brief: (§5)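 Triplicate MDCK wells got serial compound dilutions, then ≤300 CCID50 of virus, with the same inoculum for all replicates. Antiviral effect was read by neutral red dye uptake. EC50 is the concentration giving 50% inhibition of the virus effect, as the mean of triplicates.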

Influenza B virus [8] = assay: Antiviral activity against Influenza B virus Malaysia/2506/2004 infected MDCK cells after 3 days by virus yield reduction assay; assay type: functional, B/Malaysia/2506/2004; method in brief: as §4
Influenza B virus [9] = assay: Antiviral activity against Influenza B virus Malaysia/2506/2004 infected MDCK cells after 42 to 46 hrs by neutral red dye uptake assay; assay type: functional, organism-based, B/Malaysia/2506/2004; details: mdck; method in brief: as §5
H5N1 subtype [10] = assay: Antiviral activity against Influenza A virus Duck/MN/1525/81/H5N1 infected MDCK cells after 42 to 46 hrs by neutral red dye uptake assay; assay type: functional, organism-based, Influenza A virus (A/duck/Minnesota/1525/1981(H5N1)); details: mdck
[11] = Selectivity ratio of IC50 for MDCK cells to EC50 for inhibition of virus-induced cytopathic effect of Influenza A virus Vietnam/1203/ 2004H/H5N1; assay type: cell-based; details: dog, mdck; method in brief: as §3
[12] = Antiviral activity against Influenza A virus Solomon Islands/03/2006/H1N1 infected MDCK cells assessed as inhibition of virus-induced cytopathic effect after 3 days; assay type: functional, organism-based, Influenza A virus (A/Solomon Islands/3/2006(H1N1)); details: mdck
Method in brief: (§6)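 Triplicate MDCK (ATCC CCL-34) wells got serial dilutions of compound. They were then inoculated with ≤300 CCID50, enough for ~100% CPE in control wells within 3 days, using the same inoculum for all replicates. CPE was scored visually. EC50 is the concentration reducing CPE by 50%, as the mean of triplicates.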

H5N1 subtype [13] = assay: Antiviral activity against Influenza A virus Duck/MN/1525/81/H5N1 infected MDCK cells after 3 days by virus yield reduction assay; assay type: functional, Influenza A virus (A/duck/Minnesota/1525/1981(H5N1))
[14] = Selectivity ratio of IC50 for MDCK cells to EC50 for Influenza A virus California/07/2009 /H1N1 by neutral red dye uptake assay; assay type: ADME, cell-based; details: dog, mdck; method in brief: as §2
[15] = Selectivity ratio of IC50 for MDCK cells to EC50 for Influenza A virus Gull/PA/4175/83/H5N1 by neutral red dye uptake assay; assay type: ADME, cell-based; details: dog, mdck; method in brief: as §2
[16] = Selectivity ratio of IC50 for MDCK cells to EC50 for Influenza B virus Malaysia/2506/2004 by neutral red dye uptake assay; assay type: ADME, cell-based; details: dog, mdck; method in brief: as §2
H5N1 subtype [17] = assay: Antiviral activity against Influenza A virus Gull/PA/4175/83/H5N1 infected MDCK cells assessed as inhibition of virus-induced cytopathic effect after 3 days; assay type: functional, organism-based, Influenza A virus (A/gull/Pennsylvania/4175/83(H5N1)); details: mdck
[18] = Selectivity ratio of IC50 for MDCK cells to EC50 for inhibition of virus-induced cytopathic effect of Influenza B virus Malaysia/2506/2004; assay type: cell-based; details: dog, mdck; method in brief: as §3
H5N1 subtype [19] = assay: Antiviral activity against Influenza A virus Gull/PA/4175/83/H5N1 infected MDCK cells after 42 to 46 hrs by neutral red dye uptake assay; assay type: functional, organism-based, Influenza A virus (A/gull/Pennsylvania/4175/83(H5N1)); details: mdck
Influenza A virus [20] = assay: Antiviral activity against Influenza A virus Vietnam/1203/ 2004H/H5N1 infected MDCK cells after 42 to 46 hrs by neutral red dye uptake assay; assay type: functional, organism-based, A/Viet Nam/1203/2004(H5N1); details: mdck
H5N1 subtype [21] = assay: Antiviral activity against Influenza A virus Hong Kong/213/2003/H5N1 infected MDCK cells after 3 days by virus yield reduction assay; assay type: functional, Influenza A virus (A/Hong Kong/213/2003(H5N1))
[22] = Selectivity ratio of IC50 for MDCK cells to EC50 for Influenza A virus Vietnam/1203/ 2004H/H5N1 by neutral red dye uptake assay; assay type: ADME, cell-based; details: dog, mdck; method in brief: as §2
[23] = Selectivity ratio of IC50 for MDCK cells to EC50 for Influenza A virus Solomon Islands/03/2006/H1N1 by neutral red dye uptake assay; assay type: ADME, cell-based; details: dog, mdck; method in brief: as §2
[24] = Selectivity ratio of IC50 for MDCK cells to EC50 for Influenza A virus Hong Kong/213/2003/H5N1 by neutral red dye uptake assay; assay type: ADME, cell-based; details: dog, mdck; method in brief: as §2
[25] = Selectivity ratio of IC50 for MDCK cells to EC90 for Influenza A virus Duck/MN/1525/81/H5N1 by virus yield reduction assay; assay type: ADME, cell-based; details: dog, mdck; method in brief: as §1
[26] = Selectivity ratio of IC50 for MDCK cells to EC50 for inhibition of virus-induced cytopathic effect of Influenza A virus Duck/MN/1525/81/H5N1; assay type: cell-based; details: dog, mdck; method in brief: as §3
[27] = Selectivity ratio of IC50 for MDCK cells to EC90 for Influenza A virus Solomon Islands/03/2006/H1N1 by virus yield reduction assay; assay type: ADME, cell-based; details: dog, mdck; method in brief: as §1
H5N1 subtype [28] = assay: Antiviral activity against Influenza A virus Hong Kong/213/2003/H5N1 infected MDCK cells after 42 to 46 hrs by neutral red dye uptake assay; assay type: functional, organism-based, Influenza A virus (A/Hong Kong/213/2003(H5N1)); details: mdck
Influenza A virus [29] = assay: Antiviral activity against Influenza A virus California/07/2009 /H1N1 infected MDCK cells assessed as inhibition of virus-induced cytopathic effect after 3 days; assay type: functional, organism-based, A/California/07/2009(H1N1); details: mdck
Influenza A virus [30] = assay: Antiviral activity against Influenza A virus California/07/2009 /H1N1 infected MDCK cells after 3 days by virus yield reduction assay; assay type: functional, A/California/07/2009(H1N1)
Influenza A virus [31] = assay: Antiviral activity against Influenza A virus Wisconsin/67/2005/H3N2 infected MDCK cells assessed as inhibition of virus-induced cytopathic effect after 3 days; assay type: functional, organism-based, Influenza A virus (A/Wisconsin/67/2005(H3N2)); details: mdck; method in brief: as §6
Influenza A virus [32] = assay: Antiviral activity against Influenza A virus Vietnam/1203/ 2004H/H5N1 infected MDCK cells after 3 days by virus yield reduction assay; assay type: functional, A/Viet Nam/1203/2004(H5N1)
H5N1 subtype [33] = assay: Antiviral activity against Influenza A virus Duck/MN/1525/81/H5N1 infected MDCK cells assessed as inhibition of virus-induced cytopathic effect after 3 days; assay type: functional, organism-based, Influenza A virus (A/duck/Minnesota/1525/1981(H5N1)); details: mdck
Influenza A virus [34] = assay: Antiviral activity against Influenza A virus California/07/2009 /H1N1 infected MDCK cells after 42 to 46 hrs by neutral red dye uptake assay; assay type: functional, organism-based, A/California/07/2009(H1N1); details: mdck
[35] = Selectivity ratio of IC50 for MDCK cells to EC90 for Influenza A virus Hong Kong/213/2003/H5N1 by virus yield reduction assay; assay type: ADME, cell-based; details: dog, mdck; method in brief: as §1
[36] = Selectivity ratio of IC50 for MDCK cells to EC90 for Influenza A virus Wisconsin/67/2005/H3N2 by virus yield reduction assay; assay type: ADME, cell-based; details: dog, mdck; method in brief: as §1
[37] = Selectivity ratio of IC50 for MDCK cells to EC90 for Influenza B virus Malaysia/2506/2004 by virus yield reduction assay; assay type: ADME, cell-based; details: dog, mdck; method in brief: as §1
[38] = Selectivity ratio of IC50 for MDCK cells to EC50 for inhibition of virus-induced cytopathic effect of Influenza A virus Wisconsin/67/2005/H3N2; assay type: cell-based; details: dog, mdck; method in brief: as §3
[39] = Selectivity ratio of IC50 for MDCK cells to EC50 for Influenza A virus Wisconsin/67/2005/H3N2 by neutral red dye uptake assay; assay type: ADME, cell-based; details: dog, mdck; method in brief: as §2
[40] = Selectivity ratio of IC50 for MDCK cells to EC90 for Influenza A virus Vietnam/1203/ 2004H/H5N1 by virus yield reduction assay; assay type: ADME, cell-based; details: dog, mdck; method in brief: as §1
[41] = Selectivity ratio of IC50 for MDCK cells to EC50 for inhibition of virus-induced cytopathic effect of Influenza A virus California/07/2009 /H1N1; assay type: cell-based; details: dog, mdck; method in brief: as §3
Influenza B virus [42] = assay: Antiviral activity against Influenza B virus Malaysia/2506/2004 infected MDCK cells assessed as inhibition of virus-induced cytopathic effect after 3 days; assay type: functional, organism-based, B/Malaysia/2506/2004; details: mdck; method in brief: as §6
Influenza A virus [43] = assay: Antiviral activity against Influenza A virus Wisconsin/67/2005/H3N2 infected MDCK cells after 42 to 46 hrs by neutral red dye uptake assay; assay type: functional, organism-based, Influenza A virus (A/Wisconsin/67/2005(H3N2)); details: mdck; method in brief: as §5
[44] = Selectivity ratio of IC50 for MDCK cells to EC50 for inhibition of virus-induced cytopathic effect of Influenza A virus Gull/PA/4175/83/H5N1; assay type: cell-based; details: dog, mdck; method in brief: as §3

Nc1ccn([C@@H]2C[C@H](CO)[C@@H](O)[C@H]2O)c(=O)n1 (racemic)
Ratio [1]: > 94 | Ratio IC50/EC50 [2]: > 83 | Ratio IC50/EC50 [3]: > 218 | EC90 [4]: 2300 nM | EC90 (Influenza A virus [5]): 3500 nM | EC50 (Influenza A virus [6]): 1000 nM | EC50 [7]: 2000 nM | EC90 (Influenza B virus [8]): 3800 nM | EC50 (Influenza B virus [9]): 1300 nM | EC50 (H5N1 subtype [10]): 5000 nM | Ratio IC50/EC50 [11]: > 414 | EC50 [12]: 1900 nM | EC90 (H5N1 subtype [13]): 17600 nM | Ratio IC50/EC50 [14]: > 218 | Ratio IC50/EC50 [15]: > 296 | Ratio IC50/EC50 [16]: > 318 | EC50 (H5N1 subtype [17]): 1100 nM | Ratio IC50/EC50 [18]: > 518 | EC50 (H5N1 subtype [19]): 1400 nM | EC50 (Influenza A virus [20]): 2900 nM | EC90 (H5N1 subtype [21]): 2000 nM | Ratio IC50/EC50 [22]: > 143 | Ratio IC50/EC50 [23]: > 207 | Ratio IC50/EC50 [24]: > 230 | Ratio [25]: > 24 | Ratio IC50/EC50 [26]: > 173 | Ratio [27]: > 180 | EC50 (H5N1 subtype [28]): 1800 nM | EC50 (Influenza A virus [29]): 1500 nM | EC90 (Influenza A virus [30]): 4400 nM | EC50 (Influenza A virus [31]): 2800 nM | EC90 (Influenza A virus [32]): 12100 nM | EC50 (H5N1 subtype [33]): 2400 nM | EC50 (Influenza A virus [34]): 1900 nM | Ratio [35]: > 207 | Ratio [36]: > 118 | Ratio [37]: > 109 | Ratio IC50/EC50 [38]: > 148 | Ratio IC50/EC50 [39]: > 90 | Ratio [40]: > 34 | Ratio IC50/EC50 [41]: > 276 | EC50 (Influenza B virus [42]): 800 nM | EC50 (Influenza A virus [43]): 4600 nM | Ratio IC50/EC50 [44]: > 376
